Source: ChEMBL document CHEMBL4219118, “Cathepsin B inhibitors: Further exploration of the nitroxoline core” (Bioorg Med Chem Lett, 2018)
pKi: −log10 of the molar value. Each block holds one molecule with its values, some of them ahead of it. Activity calls are given as the source filed them. No cut-off for these calls is given here.

Experiments:
Cathepsin B [1] = target: T1, Cathepsin B (Homo sapiens, UniProt P07858); experiment: Non-competitive inhibition of recombinant human cathepsin B endopeptidase activity assessed as inhibitory constant for enzyme-inhibitor complex using Z-Arg-Arg-AMC as substrate in presence of pH 6 phosphate buffer by fluorescence assay
Cathepsin B [2] = target: T1, Cathepsin B; experiment: Non-competitive inhibition of recombinant human cathepsin B endopeptidase activity assessed as inhibitory constant for enzyme-substrate-inhibitor complex using Z-Arg-Arg-AMC as substrate in presence of pH 6 phosphate buffer by fluorescence assay
Cathepsin B [3] = target: T1, Cathepsin B; experiment: Competitive inhibition of recombinant human cathepsin B exopeptidase activity assessed as inhibitory constant for enzyme-inhibitor complex using Abz-Gly-Ile-Val-Arg-Ala-Lys(Dnp)-OH as substrate in presence of pH 5 acetate buffer by fluorescence assay
Cathepsin B [4] = target: T1, Cathepsin B; experiment: Competitive inhibition of recombinant human cathepsin B endopeptidase activity assessed as inhibitory constant for enzyme-inhibitor complex using Z-Arg-Arg-AMC as substrate in presence of pH 6 phosphate buffer by fluorescence assay
Cathepsin B [5] = target: T1, Cathepsin B; experiment: Non-competitive inhibition of recombinant human cathepsin B exopeptidase activity assessed as inhibitory constant for enzyme-inhibitor complex using Abz-Gly-Ile-Val-Arg-Ala-Lys(Dnp)-OH as substrate in presence of pH 5 acetate buffer by fluorescence assay
Cathepsin B [6] = target: T1, Cathepsin B; experiment: Competitive inhibition of recombinant human cathepsin B endopeptidase activity assessed as inhibitory constant for enzyme-inhibitor complex using Z-Arg-Arg-AMC as substrate in presence of pH 4.5 acetate buffer by fluorescence assay; conditions: read-out: Ki
Outline: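 Recombinant cathepsin B endopeptidase activity assayed with the small substrate Z-Arg-Arg-AMC at pH 4.5. Acidic conditions chosen to shift the enzyme toward the closed (exopeptidase) conformation. Ki reported.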

Cathepsin B [7] = target: T1, Cathepsin B; experiment: Non-competitive inhibition of recombinant human cathepsin B exopeptidase activity assessed as inhibitory constant for enzyme-substrate-inhibitor complex using Abz-Gly-Ile-Val-Arg-Ala-Lys(Dnp)-OH as substrate in presence of pH 5 acetate buffer by fluorescence assay
Cathepsin B [8] = target: T1, Cathepsin B; experiment: Uncompetitive inhibition of recombinant human cathepsin B endopeptidase activity assessed as inhibitory constant for enzyme-substrate-inhibitor complex using Z-Arg-Arg-AMC as substrate in presence of pH 6 phosphate buffer by fluorescence assay
Cathepsin B [9] = target: T1, Cathepsin B; experiment: Uncompetitive inhibition of recombinant human cathepsin B exopeptidase activity assessed as inhibitory constant for enzyme-substrate-inhibitor complex using Abz-Gly-Ile-Val-Arg-Ala-Lys(Dnp)-OH as substrate in presence of pH 5 acetate buffer by fluorescence assay
Cathepsin B [10] = target: T1, Cathepsin B; experiment: Inhibition of recombinant human cathepsin B endopeptidase activity assessed as inhibitory constant for enzyme-inhibitor complex using Z-Arg-Arg-AMC as substrate in presence of pH 6 phosphate buffer by fluorescence assay
Cathepsin B [11] = target: T1, Cathepsin B; experiment: Inhibition of cathepsin B in human MCF-10A neoT cells assessed as proteolysis of extracellular membrane by measuring decrease in extracellular degradation of DQ-collagen 4 at 1.25 uM incubated for 6 hrs measured for 2 hrs by fluorescence based spectrofluorimetric assay relative to control; type: cell-based
Outline: (§1)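 MCF-10A neoT cells (5 × 10⁴) incubated with DQ-collagen IV in the presence of compound or DMSO. Extracellular degradation product read by spectrofluorimetry. Mean of n = 3, six replicates per experiment.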

Cathepsin B [12] = target: T1, Cathepsin B; experiment: (§2) Inhibition of cathepsin B in human MCF-10A neoT cells assessed as proteolysis of extracellular membrane by measuring decrease in intracellular degradation of DQ-collagen 4 at 12.5 uM incubated for 2 hrs followed by DQ-collagen addition measured for 2 hrs by propidium iodide staining based flow cytometry relative to control; type: cell-based
Outline: (§3)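 MCF-10A neoT cells (6 × 10⁴) treated with compound or DMSO. Intracellular DQ-collagen IV degradation measured by flow cytometry, with unlabeled cells as background. Reduction expressed versus DMSO. Mean of n = 3, run in duplicate.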

Pro-cathepsin H [13] = target: T2, Pro-cathepsin H (Homo sapiens, UniProt P09668); experiment: Competitive inhibition of human liver cathepsin H assessed as inhibitory constant for enzyme-inhibitor complex using R-AMC as substrate in presence of pH 6 phosphate buffer by fluorescence assay
T2 sequence (P09668 whole entry): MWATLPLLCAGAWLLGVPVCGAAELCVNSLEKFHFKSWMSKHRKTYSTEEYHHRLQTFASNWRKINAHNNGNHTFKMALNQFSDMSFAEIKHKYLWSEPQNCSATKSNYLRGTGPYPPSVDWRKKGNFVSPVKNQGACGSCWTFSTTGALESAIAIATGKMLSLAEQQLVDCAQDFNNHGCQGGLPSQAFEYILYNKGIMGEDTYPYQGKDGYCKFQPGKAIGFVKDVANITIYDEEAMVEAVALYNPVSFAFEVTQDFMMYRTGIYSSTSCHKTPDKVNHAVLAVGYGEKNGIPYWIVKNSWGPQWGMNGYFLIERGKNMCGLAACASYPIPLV

Procathepsin L [14] = target: T3, Procathepsin L (Homo sapiens, UniProt P07711); experiment: Competitive inhibition of recombinant human cathepsin L expressed in Escherichia coli assessed as inhibitory constant for enzyme-inhibitor complex using Z-FR-AMC as substrate in presence of pH 6 phosphate buffer by fluorescence assay
MCF-10A-neoT [15] = experiment: Antiinvasive activity against human MCF10AneoT cells at 1.25 uM incubated for 1 hr measured every 15 mins for 72 hrs by real time xCELLigence assay relative to control; type: functional
Outline: (§4)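 MCF-10A neoT cells (3 × 10⁴) seeded on Matrigel-coated (1 mg/mL) upper compartments of CIM-plates. Compound or DMSO (0.05%) added to growth medium in both upper and lower compartments. Invasion followed by impedance (cell index) for 72 h. Slopes (1/h) between 4 and 14 h converted to percentage invasion versus DMSO. Means of n = 2, each run in triplicate.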

U-87 MG [16] = experiment: Growth inhibition of human U87MG tumor spheroids at 1.25 uM measured up to 3 days by light microscopy; type: functional, cell-based; conditions: U-87MG ATCC
Outline: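 U-87 MG multicellular spheroids formed by hanging drop and implanted in Matrigel with compound. Spheroid dimensions measured for up to three days and volume calculated. Means of n = 2.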

MCF-10A-neoT [17] = experiment: Cytotoxicity against human MCF10AneoT cells assessed as decrease in cell viability after 72 hrs by MTS assay; type: cell-based
U-87 MG [18] = experiment: Cytotoxicity against human U87MG cells assessed as decrease in cell viability after 72 hrs by MTS assay; type: cell-based; conditions: u-87mg atcc
Cathepsin B [19] = target: T1, Cathepsin B; experiment: Mixed inhibition of recombinant human cathepsin B exopeptidase activity assessed as inhibitory constant for enzyme-inhibitor complex using Abz-Gly-Ile-Val-Arg-Ala-Lys(Dnp)-OH as substrate in presence of pH 5 acetate buffer by fluorescence assay
Cathepsin B [20] = target: T1, Cathepsin B; experiment: Mixed inhibition of recombinant human cathepsin B exopeptidase activity assessed as inhibitory constant for enzyme-substrate-inhibitor complex using Abz-Gly-Ile-Val-Arg-Ala-Lys(Dnp)-OH as substrate in presence of pH 5 acetate buffer by fluorescence assay
Cathepsin B [21] = target: T1, Cathepsin B; experiment: Inhibition of cathepsin B in human MCF-10A neoT cells assessed as proteolysis of extracellular membrane by measuring decrease in extracellular degradation of DQ-collagen 4 at 5 uM incubated for 6 hrs measured for 2 hrs by fluorescence based spectrofluorimetric assay relative to control; type: cell-based; outline: as §1
Cathepsin B [22] = target: T1, Cathepsin B; experiment: as §2, with “50” for “12.5”; type: cell-based; outline: as §3
Pro-cathepsin H [23] = target: T2, Pro-cathepsin H; experiment: Uncompetitive inhibition of human liver cathepsin H assessed as inhibitory constant for enzyme-substrate-inhibitor complex using R-AMC as substrate in presence of pH 6 phosphate buffer by fluorescence assay
Procathepsin L [24] = target: T3, Procathepsin L; experiment: Non-competitive inhibition of recombinant human cathepsin L expressed in Escherichia coli assessed as inhibitory constant for enzyme-inhibitor complex using Z-FR-AMC as substrate in presence of pH 6 phosphate buffer by fluorescence assay
Procathepsin L [25] = target: T3, Procathepsin L; experiment: Non-competitive inhibition of recombinant human cathepsin L expressed in Escherichia coli assessed as inhibitory constant for enzyme-substrate-inhibitor complex using Z-FR-AMC as substrate in presence of pH 6 phosphate buffer by fluorescence assay
MCF-10A-neoT [26] = experiment: Antiinvasive activity against human MCF10AneoT cells at 5 uM incubated for 1 hr measured every 15 mins for 72 hrs by real time xCELLigence assay relative to control; type: functional; outline: as §4

T3 sequence (P07711 whole entry): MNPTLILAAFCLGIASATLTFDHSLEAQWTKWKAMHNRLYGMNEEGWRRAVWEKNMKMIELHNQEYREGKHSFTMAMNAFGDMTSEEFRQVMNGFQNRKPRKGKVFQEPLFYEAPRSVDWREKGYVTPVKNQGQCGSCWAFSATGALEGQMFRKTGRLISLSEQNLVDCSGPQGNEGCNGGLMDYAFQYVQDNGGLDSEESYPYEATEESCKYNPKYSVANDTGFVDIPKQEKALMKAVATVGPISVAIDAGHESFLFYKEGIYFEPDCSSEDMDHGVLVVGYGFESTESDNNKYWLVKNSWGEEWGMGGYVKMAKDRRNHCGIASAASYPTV

- pKi (Cathepsin B [1]): 3.61
- pKi (Cathepsin B [2]): 3.89
- pKi (Cathepsin B [3]): 3.61
SMILES: N#CC1(NC(=O)c2cc([N+](=O)[O-])ccc2O)CC1

- pKi (Cathepsin B [4]): 3.62
- pKi (Cathepsin B [5]): 3.72
- pKi (Cathepsin B [6]): 3.53
- pKi (Cathepsin B [7]): 3.72
SMILES: N#CCNC(=O)c1ccc([N+](=O)[O-])c2cccnc12

- pKi (Cathepsin B [8]): 5.10
- pKi (Cathepsin B [9]): 4.89
- pKi (Cathepsin B [10]): 5.09
- pKi (Cathepsin B [6]): 3.63
- inhibition (Cathepsin B [11]): 45%
- inhibition (Cathepsin B [12]): 35%
- pKi (Pro-cathepsin H [13]): 3.97
- pKi (Procathepsin L [14]): 5.30
SMILES: O=C(NCC1CCN(c2nc3ccccc3o2)CC1)c1cc([N+](=O)[O-])c2cccnc2c1O
- Activity (MCF-10A-neoT [15]): 50%
- growth inhibition (GI) (U-87 MG [16]): Active
- Activity (MCF-10A-neoT [17]): Non-Toxic
- Activity (U-87 MG [18]): Non-Toxic

- pKi (Cathepsin B [8]): 4.17
- pKi (Cathepsin B [19]): 3.89
- pKi (Cathepsin B [20]): 4.52
- pKi (Cathepsin B [6]): 3.69
- inhibition (Cathepsin B [21]): Active
- inhibition (Cathepsin B [22]): 60%
- pKi (Pro-cathepsin H [23]): 3.34
- pKi (Procathepsin L [24]): 3.81
- pKi (Procathepsin L [25]): 3.81
SMILES: N#CCNC(=O)c1cc([N+](=O)[O-])c2cccnc2c1O
- Activity (MCF-10A-neoT [26]): 20%
- Activity (MCF-10A-neoT [17]): Non-Toxic
- Activity (U-87 MG [18]): Non-Toxic
